Tested on: MS2 coat protein
Test: apparent Kd, MS2 coat protein; higher = weaker binding; RNA-MaP array; FMN 200 µM where present
Procedure, shortened: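 On Illumina sequencing-chip clusters, designs were transcribed by stalled E. coli RNA polymerase and titrated with SNAP-549-labelled MS2 coat protein (0.7 or 1.5 nM, doubling to 3 µM), without and then with constant ligand, in 100 mM Tris-HCl pH 7.5, 80 mM KCl, 4 mM MgCl2, BSA, DTT, yeast tRNA and Tween-20. Apparent Kd is the median of filtered per-cluster curve fits to green signal normalised to red-channel RNA signal and control-cluster median Fmax.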

[1] = designed as: ON switch for flavin mononucleotide, no ligand
[2] = ligand present: flavin mononucleotide, designed as: ON switch for flavin mononucleotide
[3] = designed as: OFF switch for flavin mononucleotide, no ligand
[4] = ligand present: flavin mononucleotide, designed as: OFF switch for flavin mononucleotide

Row | Sequence | apparent Kd [1] [nM] | apparent Kd [2] [nM] | apparent Kd [3] [nM] | apparent Kd [4] [nM]
1 | UGAGCGACCACAGGAUAUACUUGAGAAGACCGAGUAGAAGGGUGGAAGAGCGUGCAGUGACAUGAGGAUCACCCAUGUGGUUGU | 107 | 98.4 |  | 
2 | UGAGUGCGUGUUAGGAUAUGGUUUGGUGUUUCGGGCUAGAAGGGACAUGAGGAUCACCCAUGUAACUGGCGGGU |  |  | 53.3 | 51
3 | UGAUAGCACAGAGGAUAUGCGUAGUGUUAUCUCUACAUGAGGAUCACCCAUGUAGAAGGCUGUGCUAUCUAAGUCGGAAACGAC |  |  | 5.95 | 9.9
4 | UGAUAGCACAGAGGAUAUGCGUUGUGUUCUCUCUACAUGAGGAUCACCCAUGUAGAAGGCUGUGCUAUCUAAGUCGGAAACGAU |  |  | 8.81 | 36.9
5 | UGAUAGGACAGAGGAUAUACGGAUAGGAUCUACUAUCAAACAAGUCCUACAUGAGGAUCACCCAUGUAGAAGGCUGUCCUAUCU |  |  | 16.1 | 22.2
6 | UGAUAGGACAGAGGAUAUACGUGCUAGAGAUACUAGCUACAAAUCCUUACAUGAGGAUCACCCAUGUAGAAGGCUGUCCUAUCU |  |  | 19.3 | 39.4
7 | UGAUCCGUGUAGGAUAUCUGUUGGCCGCCGACUGGAGAAGGGCACACAUGAGGAUCACCCAUGUGUGGGCAUAA |  |  | 17.8 | 19.6
8 | UGAUCGAGAGAUCUUAGAUUCUGGUAGGAUAUACAUAAAAUGCGCUUUACAUGAGGAUCACCCAUGUAGAAGGACUAGAGUCUA |  |  | 7.54 | 9.8
9 | UGAUCUAUGUAGAAGGCCCAUAUCUAUAUUUAGGGAGGAUAUACAUGAGGAUCACCCAUGUAUAGAGCGAGUGGACUCGUCACC |  |  | 18.1 | 47.3
10 | UGCAAAAUUGCAACAUGAGGAUCACCCAUGUCUGGGUUGGCCAAGGAUAUGCUUCUAAUCCUAGUGCAGAAGGUGGAAACUCAU | 201 | 530 |  | 
11 | UGCCAAGCAGGAUAUGCACGUAAUAACAUGAGGAUCACCCAUGUGACCGAUUUAUAUUCUGCAGAAGGGCUUGGAU |  |  | 54.9 | 152
12 | UGCCGCAACAACACGGCAUCACAUGAGGAUCACCCAUGUUCACAGGAUAUGCGAUAGCCAACGAAGCAGAAGGGUGAUUACUUA | 31.9 | 215 |  | 
13 | UGCCUGAGGCAAAGCUUUAGGUAUACAUGAGGAUCACCCAUGUAGGAUAUGGUAGGCUUUGCUUACCAGAAGGACAUGUUAAUU |  |  | 19.8 | 54.6
14 | UGCGUACAAGCAGACAUGAGGAUCACCCAUGUAGUCUUAUGCGAGGAUAUCGGGAAGGAGGAUUCCGAGAAGGUGCGGUGAGCC | 25.4 | 21.9 |  | 
15 | UGCGUUUGAGGAUAUACGUAGAAUUAGAUUCAUGUAAAACUACAUGAGGAUCACCCAUGUAGAAGGCAAGCGCU |  |  | 17.7 | 79.4
16 | UGCUGGGAGUCAGGAUAUACGUGGUAUGCUGAGCACAUGAGGAUCACCCAUGUAGAAGGGAUUCCGCGGUGAGAUUCCGAAACA |  |  | 6.03 | 6.62
17 | UGCUGUGUCAGAGGAUAUACGUCAAUAAUCCAUUGCAAAUAGCGAUGGACAUGAGGAUCACCCAUGUAGAAGGCUGUCACAGCA |  |  | 58.3 | 242
18 | UGGAAGAGAAGAGGAUAUCCGUAGAUAACACAUGAGGAUCACCCAUGUAAGAGGGAUAGGUGAUAGGAGAAGGCUUAGAGAGGU |  |  | 15.2 | 14.9
19 | UGGACCGAGCUAUCGGUUGACUCGGAGGAUAUGACAUGAGGAUCACCCAUGUGGGAUCUAAAUUGUCAGAAGGCUGGUUCUGGG |  |  | 675 | 229
20 | UGGAUCAAUACAGGAUAUGGUGACGCACAUGAGGAUCACCCAUGUCCGCAGCGUGCUAAGCACGCCCAGAAGGGUAUUGAUUCG | 722 | 69.4 |  | 
21 | UGGAUCAUCGGAGGAUAUCAUGUAAAUACAUGAGGAUCACCCAUGUCGUACGAGAGUACGGAGAUUGAGAAGGCCGAUGAUCCU | 24.6 | 15.4 |  | 
22 | UGGCGACAUGAGGAUCACCCAUGUAUUUCCAGUUAAGGAUAUAGGUGCUAGCAACGGCAGCUAGAAGGUGAGAUAA | 42 | 58 |  | 
23 | UGGCGCAUGUGAGGAUAUAAUGGGUAGUAACUAUUAGAAGGUACAUGAGGAUCACCCAUGUACUUGGGUUUAUCAGGAACUCCU |  |  | 7.02 | 6.7
24 | UGGGAACGAGGAUAUCGAUGGUGGAACAUGAGGAUCACCCAUGUAUGAGAUAGUGUAGUUCGAGAAGGCGUUAAGU |  |  | 68.6 | 33.8
25 | UGGGCUACGUGGUCCGCCAGACGUAGAAGGGUCUACAUGAGGAUCACCCAUGUGACCGUUAGUGGACAGGAUAUACGCGGAGUG |  |  | 8.38 | 22.8
26 | UGGGUUACAGGAUAUACAUGAGGAUCACCCAUGUCAUGUUUCGUGGCGGAUAGCUCGAGUAGAAGGGUGCAUCC |  |  | 50 | 60.4
27 | UGGUACAUCGGAGGAUAUCAUGUAGACACAUGAGGAUCACCCAUGUCGAUGGAGACAUCGGAGAUUGAGAAGGCCGAUGUACCU | 503 | 23.3 |  | 

Row | Sequence | apparent Kd [1] [nM] | apparent Kd [2] [nM] | apparent Kd [3] [nM] | apparent Kd [4] [nM]
28 | UGGUACAUCGGAGGAUAUCAUGUAGAUACAUGAGGAUCACCCAUGUCGUACGAGAGUACGGAGAUUGAGAAGGCCGAUGUACCU | 30.7 | 16.4 |  | 
29 | UGGUACAUGGGAGGAUAUCCUCAAGAGACAUGAGGAUCACCCAUGUAUUAUAUGCCUCUUGGCAUGGAGAAGGCCCAUGUACCU | 56.2 | 55.4 |  | 
30 | UGGUACAUGGGAGGAUAUGGGUUGAUAACAUGAGGAUCACCCAUGUUAAUGCCGAAAGGCAAGAACUAGAAGGCCCAUGUACCU | 410 | 30.2 |  | 
31 | UGGUACUAGGGAGGAUAUGGCAAGAUACAUGAGGAUCACCCAUGUUUAAGAAUGCCGAGAGGCAACUAGAAGGCCCUAGUACCU | 7.75 | 4.7 |  | 
32 | UGGUACUAGGGAGGAUAUGGGAAGAUACAUGAGGAUCACCCAUGUUUAACAAUGCCGAGAGGCAACUAGAAGGCCCUAGUACCU | 227 | 15.5 |  | 
33 | UGGUACUAGGGAGGAUAUGGGAAGAUACAUGAGGAUCACCCAUGUUUAAGAAUGCCGAGAGGCAACUAGAAGGCCCUAGUUCCU | 390 | 19.5 |  | 
34 | UGGUACUAGGGAGGAUAUGGGAAGAUACAUGAGGAUCACCCAUGUUUAAGAAUGCCGAGAGGUAACUAGAAGGCCCUAGUACCU | 455 | 15.1 |  | 
35 | UGGUGAAGUGUAGGAUAUGGAGGUGGGUUUUGGCCAGAAGGACAUGAGGAUCACCCAUGUGGUAGAGGGUUGGCGGUGGCCCGU |  |  | 16 | 13.7
36 | UGGUGACGUGUAGGAUAUGGAGGUGGGUUUUGGCCAGAAGGACAUGAGGAUCACCCAUGUGGUAGAGGGUUGGCGGUGGCCCGU |  |  | 17.7 | 15.2
37 | UGGUGUGAAUAGGAUAUGAACUCUGCCAGGAUAUCAGAAGGGUUUACAUGAGGAUCACCCAUGUCAUCCACUGC |  |  | 18.8 | 18.9
38 | UGGUUCAUGGGAGGAUAUGGGAUGAUAACAUGAGGAUCACCCAUGUUAAAGAUGCCGAGAGGCAACUAGAAGGCCCAUGAACCU | 268 | 61.7 |  | 
39 | UGGUUGUCAGGAUAUUGGGUUUUUAACUUUAGUUUUAUAUUCGAGAAGGGACAUGAGGAUCACCCAUGUUACGU |  |  | 32.7 | 37.6
40 | UGUAAAAUUGAUCCUGCAAGUACAUGAGGAUCACCCAUGUGCUAGGAUAUCGCGCAGCUAAAGUCCGAGAAGGAGCACAAUGUA |  |  | 32.3 | 95.6
41 | UGUAAGAUGCAGAAGGUGUUAGCUAGAGCUACGACAUGAGGAUCACCCAUGUACUAGAAACAGUACAAGGAUAUGCAUCUUACU | 18 | 6.53 |  | 
42 | UGUACCGUUGGAACGCGUCGAGUACAUGAGGAUCACCCAUGUCAGGAUAUGUGGCGAAAGGUAGCACAGAAGGGACAUAGAAGA |  |  | 32.6 | 92.3
43 | UGUACUUAUUUUAAUUAUGAUUUACUAGAAGGUAGAUACAUGAGGAUCACCCAUGUUUAGAGUUCUAAGGAUAUAGAUUUUAUC | 10.3 | 10.2 |  | 
44 | UGUAUGUGGGCAGGAUAUACAUGAAUAUAUAUGAUGUAGUAUGAUGUAACAUGAGGAUCACCCAUGUAGAAGGGCCGGUGUAUG |  |  | 165 | 214
45 | UGUCCAUAGCAGAAGGACAUAAAUACAUGACCAAACAUGAGGAUCACCCAUGUAGGAUAUGCUAUGGACUAAGAGCGAAAGCUC |  |  | 6.6 | 9.31
46 | UGUCGGAGCAGAGGAUAUUACAUGAGGAUCACCCAUGUACGAACCAAUAGCUGGAAACAGCAAUGUAAGAAGGCUGCUCCGACA |  |  | 11.3 | 79
47 | UGUCGGAGCAGAGGAUAUUACAUGAGGAUCACCCAUGUAUGAACCAAUAGCUGGAAACAGAAAUGUAAGAAGGCUGCUCCGACA |  |  | 5.84 | 21.2
48 | UGUCGGAGCAGAGGAUAUUACAUGAGGAUCACCCAUGUAUGAACCAAUAGCUGGAAACAGCAAUGGAAGAAGGCUGCUCCGACA |  |  | 4.99 | 5.37
49 | UGUCGGAGCAGAGGAUAUUACAUGAGGAUCACCCAUGUAUGAACCAAUAGCUGGAAACAGCAAUGUAAGAAGGCUGCUCCGACC |  |  | 12 | 153
50 | UGUCGGAGCAGAGGAUAUUACAUGAGGAUCACCCAUGUAUGAACCAAUAGCUGGAAACAGCAAUGUAAGAAGGGUGCUCCGACA |  |  | 6.09 | 13.2
51 | UGUCGGAGCAGAGGAUAUUACAUGAGGAUCACCCAUGUAUGAACCAAUAGCUGGAAACAGCGAUGUAAGAAGGCUGCUCCGACA |  |  | 10.2 | 124
52 | UGUCGGAGCAGAGGAUAUUACAUGAGGAUCACCCAUGUAUGAACCUAUAGCUGGAAACAGCAAUGUAAGAAGGCUGCUCCGACA |  |  | 23.5 | 338
53 | UGUGAGUUGAUCUUAGAUCGGAGUACAUGAGGAUCACCCAUGUAGGAUAUUCAAAGACGCAGAUAGAAGAAGGACAUAGGUUUC |  |  | 15.1 | 13.8
54 | UGUGAGUUGAUGUUAGAUCGGAGUACAUGAGGAUCACCCAUGUAGGAUAUUCAAAGACGCAGAUAGAAGAAGGACAUAGGUUUC |  |  | 15.2 | 14.3

— the EternaBench riboswitch data
